The results in this text go back to ChEMBL document CHEMBL1122393, “Potent antagonists of the antidiuretic responses to arginine-vasopressin based on modifications of [1-(beta-mercapto-beta,beta-cyclopentamethylenepropionic acid),2-D- phenylalanine,4-valine]arginine-vasopressin at position 4” (J Med Chem, 1983).

Experiment [1] is filed under the species Rattus norvegicus. Briefly: Effective dose of compound was determined for anti-vasopressor potency in rat. In kind it is functional. The essentials:
(§1)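 Intravenous vasopressor assay in phenoxybenzamine-treated rats under urethane anaesthesia, with the USP posterior pituitary reference standard as agonist. Each antagonist was given at two doses. The effective dose (nmol/kg) is the dose that cuts the response to 2x units of agonist to the response to 1x unit given before antagonist. It was interpolated on a log scale between the two doses.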

The subject of experiment [2] is Rattus norvegicus. Kind of experiment: The compound tested in vivo for anti-vasopressor potency in rats. In kind it is functional, organism-based. The settings on record: read-out: pA2 (converted). The essentials: as §1
The species entered for experiment [3] is Rattus norvegicus. Briefly: In vitro anti-oxytocic potency of compound in rat uterus in presence of 0.5 mM of Mg. The format is functional. The conditions noted are these: read-out: pA2 (converted). In a few lines:
(§2)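 Oxytocic antagonism on isolated rat uteri, with the USP posterior pituitary reference standard as agonist. Potency is expressed as a pA2 value.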

The subject of experiment [4] is Rattus norvegicus. Briefly: In vivo antiantidiuretic potency of compound was determined in rats. The format is functional, organism-based. The conditions noted are these: Urine, read-out: pA2 (converted). In a few lines:
(§3)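 Antidiuretic assay in rats under ethanol anaesthesia, with the USP posterior pituitary reference standard as agonist, given intravenously. The standard was injected 20 min after antagonist, or 10 min for analogues without agonism. Two antagonist doses were used, and the effective dose (nmol/kg) was log-interpolated as the dose reducing the 2x-unit response to the 1x-unit response. In vivo pA2 = −log(effective dose/estimated volume of distribution).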

Experiment [5] is described as follows: Ratio of anti-vasopressor ED to antidiuretic ED was determined. The format is functional, Urine. In a few lines: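 Ratio computed as antivasopressor effective dose divided by antiantidiuretic effective dose. Both effective doses come from intravenous rat assays and are defined as the dose (nmol/kg) that reduces the 2x-unit agonist response to the 1x-unit response.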

For experiment [6], the species on record is Rattus norvegicus. Kind of experiment: Effective dose of compound was determined for antiantidiuretic potency in rats. The format is functional, Urine. The essentials:
as §3

Experiment [7] in a line: Ratio of anti-oxytocic ED to antidiuretic ED was determined. In kind it is functional, Urine. In a few lines:
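Ratio computed as antioxytocic effective dose divided by antiantidiuretic effective dose. Both effective doses are defined as the dose (nmol/kg) that reduces the 2x-unit agonist response to the 1x-unit response.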

Experiment [8] deals with Rattus norvegicus. Kind of experiment: (§4) In vivo anti-oxytocic potency of compound was determined in rat uterus. In kind it is functional. The essentials:
(§5)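 Rat uterus in situ, with synthetic oxytocin as agonist. Two antagonist doses were used, and the effective dose (nmol/kg) was interpolated on a log scale as the dose reducing the 2x-unit response to the 1x-unit response.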

For experiment [9], the species on record is Rattus norvegicus. Kind of experiment: In vitro anti-oxytocic potency of compound in rat uterus in absence of Mg. The settings on record: read-out: pA2 (converted). The format is functional. The essentials:
as §2

Experiment [10] concerns Rattus norvegicus. The description is as §4. The format is functional, organism-based. The settings on record: read-out: pA2 (converted). The essentials: as §5
For experiment [11], the species on record is Rattus norvegicus. Briefly: Effective dose of compound was determined for anti-vasopressor potency in rat; Weak agonist. The format is functional, organism-based. The settings on record: filed as partial agonist.
The species entered for experiment [12] is Rattus norvegicus. Briefly: Effective dose of compound was determined for antiantidiuretic potency in rats; Weak agonist. The settings on record: Urine, filed as partial agonist. In kind it is functional, organism-based. The essentials:
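Intravenous antidiuretic assay in rats under ethanol anesthesia. The agonist was the USP posterior pituitary reference standard, injected 20 min after the antagonist to allow recovery from initial antidiuretic responses. Antagonist was given at high and low doses. The effective dose (nmol/kg) reduces the response to 2x units of agonist to that of 1x unit given before antagonist, log-interpolated.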

Numbered stars: 1 amine (or outer) side, 2 acyl side, 3 side chain; on linkers, the order of the positions; unused ones are H or OH. Bridge positions count the residues as written; N and C are the ends. Square brackets hold non-standard residues; d marks the D form. Peptide text beside a SMILES is read from it. X1 = O=C(CC1(S[*:2])CCCCC1)[*:1]

On to `CC(C)C[C@@H]1NC(=O)[C@H](Cc2ccccc2)NC(=O)[C@@H](Cc2ccccc2)NC(=O)CC2(CCCCC2)SSC[C@@H](C(=O)N2CCC[C@H]2C(=O)N[C@@H](CCCN=C(N)N)C(=O)NCC(N)=O)NC(=O)[C@H](CC(N)=O)NC1=O`, for which the ED in experiment [1] was 1.3 nM/kg; in experiment [6], 66 nM/kg. In addition, the Kb in [2] was 20 nM; in [3], 13.2 nM; in experiment [4] it was 851 nM. For the same molecule, the ED ratio in experiment [5] turned out to be 0.02.
For `NC(=O)CC[C@@H]1NC(=O)[C@H](Cc2ccccc2)NC(=O)[C@@H](Cc2ccccc2)NC(=O)CC2(CCCCC2)SSC[C@@H](C(=O)N2CCC[C@H]2C(=O)N[C@@H](CCCN=C(N)N)C(=O)NCC(N)=O)NC(=O)[C@H](CC(N)=O)NC1=O` [listing 1 of 2 here], the ED was determined as 0.3 nM/kg in experiment [1], 4.3 nM/kg in [6] and 4 nM/kg in experiment [8]. Further, the ED ratio in experiment [5] turned out to be 0.07; in experiment [7], 0.9.
Regarding `CC(C)[C@@H]1NC(=O)[C@H](Cc2ccccc2)NC(=O)[C@@H](Cc2ccccc2)NC(=O)CC2(CCCCC2)SSC[C@@H](C(=O)N2CCC[C@H]2C(=O)N[C@@H](CCCN=C(N)N)C(=O)NCC(N)=O)NC(=O)[C@H](CC(N)=O)NC1=O` ([dF]FVNCPRG-NH2; linker N-5 via X1), the ED in experiment [1] worked out at 0.58 nM/kg; in experiment [6] it was 0.67 nM/kg; in experiment [8] it was 8.9 nM/kg. In [5], the ED ratio was determined as 0.9.
`C[C@@H](O)[C@@H]1NC(=O)[C@H](Cc2ccccc2)NC(=O)[C@@H](Cc2ccccc2)NC(=O)CC2(CCCCC2)SSC[C@@H](C(=O)N2CCC[C@H]2C(=O)N[C@@H](CCCN=C(N)N)C(=O)NCC(N)=O)NC(=O)[C@H](CC(N)=O)NC1=O`: the ED is 2.9 nM/kg in [1], 1.7 nM/kg in [6] and 3.2 nM/kg in experiment [8]. Besides, the Kb in experiment [2] was 41.7 nM; in experiment [3], 9.77 nM; in experiment [4] it was 24 nM; in experiment [9], 9.12 nM; in experiment [10] it was 44.7 nM. The values for the ED ratio in [5] and in [7] were 1.7 and 1.9, respectively.
With `NC(=O)CNC(=O)[C@H](CCCN=C(N)N)NC(=O)[C@@H]1CCCN1C(=O)[C@@H]1CSSC2(CCCCC2)CC(=O)N[C@H](Cc2ccccc2)C(=O)N[C@@H](Cc2ccccc2)C(=O)N[C@@H](CC2CCCCC2)C(=O)N[C@@H](CC(N)=O)C(=O)N1`, the ED stood at 9 nM/kg in experiment [1] and 4.6 nM/kg in experiment [6]. For the same molecule, the Kb in experiment [2] was 200 nM; in [3] it was 25.7 nM; in experiment [4] it was 64.6 nM; in [9] it was 16.6 nM. Moreover, in experiment [5], the ED ratio was determined as 2.
As for `CC[C@H](C)[C@@H]1NC(=O)[C@H](Cc2ccccc2)NC(=O)[C@@H](Cc2ccccc2)NC(=O)CC2(CCCCC2)SSC[C@@H](C(=O)N2CCC[C@H]2C(=O)N[C@@H](CCCN=C(N)N)C(=O)NCC(N)=O)NC(=O)[C@H](CC(N)=O)NC1=O` ([dF]FINCPRG-NH2; linker N-5 via X1), the values for the ED in [1], in [6] and in experiment [8] were 0.99 nM/kg, 0.46 nM/kg and 5.8 nM/kg, respectively. In addition, the Kb was 13.8 nM in experiment [2]; 6.46 nM in experiment [3]; 5.75 nM in experiment [4]; 9.12 nM in experiment [9]; 77.6 nM in [10]. The ED ratio in [5] turned out to be 2.2; in experiment [7] it was 13.
As to `CCCC[C@@H]1NC(=O)[C@H](Cc2ccccc2)NC(=O)[C@@H](Cc2ccccc2)NC(=O)CC2(CCCCC2)SSC[C@@H](C(=O)N2CCC[C@H]2C(=O)N[C@@H](CCCN=C(N)N)C(=O)NCC(N)=O)NC(=O)[C@H](CC(N)=O)NC1=O`, the ED in [1] was 2.1 nM/kg; in [6], 5.6 nM/kg. The Kb in experiment [2] is 30.2 nM; in experiment [3], 16.6 nM; in [4] it was 75.9 nM; in experiment [9], 28.8 nM. Also, in [5], the ED ratio is 0.4.
Turning to `NC(=O)CNC(=O)[C@H](CCCN=C(N)N)NC(=O)[C@@H]1CCCN1C(=O)[C@@H]1CSSC2(CCCCC2)CC(=O)N[C@H](Cc2ccccc2)C(=O)N[C@@H](Cc2ccccc2)C(=O)N[C@@H](Cc2ccc(O)cc2)C(=O)N[C@@H](CC(N)=O)C(=O)N1`, the values for the ED in experiment [1] and in [6] were 22 nM/kg and roughly 178 nM/kg, respectively. The Kb in [2] is 263 nM; in [3], 37.2 nM; in [4] it was roughly 2690 nM; in experiment [9] it was 20.9 nM. Moreover, in [5], the ED ratio was found to be 0.12.
For the molecule `C[C@@H]1NC(=O)[C@H](Cc2ccccc2)NC(=O)[C@@H](Cc2ccccc2)NC(=O)CC2(CCCCC2)SSC[C@@H](C(=O)N2CCC[C@H]2C(=O)N[C@@H](CCCN=C(N)N)C(=O)NCC(N)=O)NC(=O)[C@H](CC(N)=O)NC1=O`, the ED amounted to 1.9 nM/kg in experiment [1] and 2.2 nM/kg in experiment [6]. For the same molecule, the Kb in experiment [2] was 28.2 nM; in experiment [3], 18.6 nM; in [4], 30.2 nM; in [9] it was 20.9 nM. In addition, the ED ratio in experiment [5] is 0.9.
In the case of `NC(=O)CC[C@@H]1NC(=O)[C@H](Cc2ccccc2)NC(=O)[C@@H](Cc2ccccc2)NC(=O)CC2(CCCCC2)SSC[C@@H](C(=O)N2CCC[C@H]2C(=O)N[C@@H](CCCN=C(N)N)C(=O)NCC(N)=O)NC(=O)[C@H](CC(N)=O)NC1=O` [listing 2 of 2 here], the Kb in experiment [2] was 4.47 nM; in experiment [3] it was 3.72 nM; in [4] it was 61.7 nM; in experiment [9], 2.57 nM; in [10], 56.2 nM.
With `NC(=O)CNC(=O)[C@H](CCCN=C(N)N)NC(=O)[C@@H]1CCCN1C(=O)[C@@H]1CSSC2(CCCCC2)CC(=O)N[C@H](Cc2ccccc2)C(=O)N[C@@H](Cc2ccccc2)C(=O)N2CCC[C@H]2C(=O)N[C@@H](CC(N)=O)C(=O)N1`, the ED entry in experiment [11] and in experiment [12] was “Partial agonist” throughout. For the same molecule, the results for the Kb in experiment [3] and in experiment [9] were 3720 nM and 1740 nM, respectively.
`NC(=O)CNC(=O)[C@H](CCCN=C(N)N)NC(=O)[C@@H]1CCCN1C(=O)[C@@H]1CSSC2(CCCCC2)CC(=O)N[C@H](Cc2ccccc2)C(=O)N[C@@H](Cc2ccccc2)C(=O)NCC(=O)N[C@@H](CC(N)=O)C(=O)N1`: the ED turned out to be 11 nM/kg in experiment [1] and 97 nM/kg in experiment [6]. Moreover, the Kb is 162 nM in experiment [2], 46.8 nM in [3], 1410 nM in experiment [4] and 17.4 nM in experiment [9]. For the same molecule, the ED ratio in [5] is 0.11.
Regarding `NC(=O)CNC(=O)[C@H](CCCN=C(N)N)NC(=O)[C@@H]1CCCN1C(=O)[C@@H]1CSSC2(CCCCC2)CC(=O)N[C@H](Cc2ccccc2)C(=O)N[C@@H](Cc2ccccc2)C(=O)N[C@@H](Cc2ccccc2)C(=O)N[C@@H](CC(N)=O)C(=O)N1`, the results for the ED in experiment [1] and in experiment [6] were 25 nM/kg and 65 nM/kg, respectively. In addition, the Kb was 355 nM in [2], 21.4 nM in experiment [3], 851 nM in experiment [4] and 26.9 nM in experiment [9]. Moreover, the ED ratio in [5] is recorded as 0.5.
With `CC[C@@H]1NC(=O)[C@H](Cc2ccccc2)NC(=O)[C@@H](Cc2ccccc2)NC(=O)CC2(CCCCC2)SSC[C@@H](C(=O)N2CCC[C@H]2C(=O)N[C@@H](CCCN=C(N)N)C(=O)NCC(N)=O)NC(=O)[C@H](CC(N)=O)NC1=O`, the ED came to 1.4 nM/kg in [1], 0.77 nM/kg in experiment [6] and 2.4 nM/kg in experiment [8]. The Kb is 20 nM in experiment [2], 11 nM in experiment [4], 18.6 nM in experiment [9] and 30.2 nM in experiment [10].
Consider `CCC[C@@H]1NC(=O)[C@H](Cc2ccccc2)NC(=O)[C@@H](Cc2ccccc2)NC(=O)CC2(CCCCC2)SSC[C@@H](C(=O)N2CCC[C@H]2C(=O)N[C@@H](CCCN=C(N)N)C(=O)NCC(N)=O)NC(=O)[C@H](CC(N)=O)NC1=O`, for which the figures for the ED in experiment [1] and in experiment [6] were 1.4 nM/kg and 6.9 nM/kg, respectively. Also, the Kb in experiment [2] was 18.6 nM; in experiment [3], 19.1 nM; in experiment [4] it was 102 nM; in experiment [9], 9.33 nM. In addition, in [5], the ED ratio turned out to be 0.2.
